Assay [1] has as its target T1, Tyrosine-protein phosphatase non-receptor type 1 (Homo sapiens, UniProt P18031).
T1 sequence (P18031 whole entry): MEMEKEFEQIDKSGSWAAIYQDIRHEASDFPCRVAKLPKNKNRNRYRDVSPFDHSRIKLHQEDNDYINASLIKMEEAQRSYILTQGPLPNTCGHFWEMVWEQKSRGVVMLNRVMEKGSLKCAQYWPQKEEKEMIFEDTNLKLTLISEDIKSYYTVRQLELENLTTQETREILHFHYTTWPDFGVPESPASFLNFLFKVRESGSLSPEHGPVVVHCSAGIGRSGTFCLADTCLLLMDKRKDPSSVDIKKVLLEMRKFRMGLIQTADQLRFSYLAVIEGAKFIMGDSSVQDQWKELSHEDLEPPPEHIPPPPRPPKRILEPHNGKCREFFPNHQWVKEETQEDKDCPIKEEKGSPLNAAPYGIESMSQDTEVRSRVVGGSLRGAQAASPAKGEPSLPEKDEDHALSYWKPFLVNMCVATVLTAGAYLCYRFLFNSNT
In words: Inhibitory activity against human PTP1B. The gist of the method:
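GST–PTP1B (30–40 nM) in 50 mM MOPs pH 6.5 with 2 mM DTT, 1 mM EDTA and 2% DMSO. Substrate was 2 mM pNPP.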

Another assay relates to HCT-116. In words: Cytotoxicity against HCT116 cell line. The format is functional, cell-based. As to conditions: Homo sapiens; call rule not given here. The gist of the method:
(§1)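 Tumor cells trypsinized and seeded at 3000 cells/well; after attachment, exposed to a range of compound concentrations for 72 h. MTT (5 mg/mL) was added and incubated 3 h, then medium was removed and formazan dissolved in DMSO. Absorbance read at 550 nm with […] reference.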

Assay [2] deals with T2, M-phase inducer phosphatase 1 (Homo sapiens, UniProt P30304).
T2 sequence (P30304 whole entry): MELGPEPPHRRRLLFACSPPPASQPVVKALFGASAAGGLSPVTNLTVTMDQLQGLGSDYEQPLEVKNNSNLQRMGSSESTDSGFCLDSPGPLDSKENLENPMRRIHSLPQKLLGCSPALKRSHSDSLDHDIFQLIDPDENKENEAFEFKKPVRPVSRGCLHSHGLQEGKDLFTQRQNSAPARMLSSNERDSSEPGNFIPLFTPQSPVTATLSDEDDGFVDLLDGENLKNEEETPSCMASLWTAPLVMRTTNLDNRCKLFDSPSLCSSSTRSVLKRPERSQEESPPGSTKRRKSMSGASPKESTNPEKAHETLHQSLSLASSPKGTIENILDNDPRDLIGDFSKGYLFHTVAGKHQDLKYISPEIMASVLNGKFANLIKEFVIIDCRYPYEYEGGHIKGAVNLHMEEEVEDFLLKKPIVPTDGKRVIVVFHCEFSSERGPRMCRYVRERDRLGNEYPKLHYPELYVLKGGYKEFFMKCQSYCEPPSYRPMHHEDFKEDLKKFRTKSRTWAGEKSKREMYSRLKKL
Briefly: Inhibitory activity against human Cdc25A phosphatase.

The test system of a further assay is A549. Briefly: Cytotoxicity against A549 cell line. The format is functional, cell-based. To be noted: Homo sapiens. The gist of the method: as §1
Assay [3] concerns the target T3, M-phase inducer phosphatase 2 (Homo sapiens, UniProt P30305).
T3 sequence (P30305 whole entry): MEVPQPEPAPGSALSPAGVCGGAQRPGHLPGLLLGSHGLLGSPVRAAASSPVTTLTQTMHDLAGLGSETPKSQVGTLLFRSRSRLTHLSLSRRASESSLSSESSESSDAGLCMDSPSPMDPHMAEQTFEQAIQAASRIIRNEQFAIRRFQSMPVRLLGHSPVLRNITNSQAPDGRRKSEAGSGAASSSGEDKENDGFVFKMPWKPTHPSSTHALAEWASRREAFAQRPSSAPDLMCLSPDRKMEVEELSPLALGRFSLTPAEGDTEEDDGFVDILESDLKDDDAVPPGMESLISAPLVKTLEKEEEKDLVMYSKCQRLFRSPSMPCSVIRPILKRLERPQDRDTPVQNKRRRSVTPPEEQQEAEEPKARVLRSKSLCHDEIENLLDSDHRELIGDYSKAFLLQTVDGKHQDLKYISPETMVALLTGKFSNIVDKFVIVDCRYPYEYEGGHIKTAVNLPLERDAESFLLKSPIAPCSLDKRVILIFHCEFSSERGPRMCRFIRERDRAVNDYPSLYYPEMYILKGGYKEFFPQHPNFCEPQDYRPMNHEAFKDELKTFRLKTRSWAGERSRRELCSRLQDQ
In words: Inhibitory activity against human Cdc25B phosphatase.

As a reminder, the IC50 is the concentration that gives 50% inhibition. Take `COc1ccc(NC2=C(C(C)C)C(=O)C(=O)c3c2ccc2c3CCCC2(C)C)cc1`: the 50% inhibitory concentration (IC50) result is “Not Active” in assay [1]; 5.51 µM with HCT-116; 11.8 µM in assay [2] (read-out: IC50); 9.19 µM with A549; 4.09 µM in assay [3] (read-out: IC50).
As to `CC(C)C1=C(Sc2ccc(Br)cc2)c2ccccc2C(=O)C1=O`, the IC50 amounted to 7.57 µM in assay [1] (read-out: IC50); 5.85 µM with HCT-116; 5.43 µM in assay [2] (read-out: IC50); 5.93 µM in the assay on A549; 3.63 µM in assay [3] (read-out: IC50).
Consider `CC(C)C1=C(Nc2ccc([N+](=O)[O-])cc2)c2ccccc2C(=O)C1=O`, for which the IC50 in assay [1] (read-out: IC50) was determined as 19.1 µM; in the assay on HCT-116 it was 2.39 µM; in assay [2] (read-out: IC50), 6.87 µM; in the assay on A549, 6.59 µM; in assay [3] (read-out: IC50) it was 5.33 µM.
In the case of `Cc1ccc(NC2=C(C(C)C)C(=O)C(=O)c3ccccc32)cc1`, the IC50 stood at 19.6 µM in assay [1] (read-out: IC50); 6.16 µM in the assay on HCT-116; 7.06 µM in assay [2] (read-out: IC50); 8.2 µM in the assay with A549; 4.53 µM in assay [3] (read-out: IC50).
Consider `CC(C)C1=C(Nc2ccccc2)c2ccccc2C(=O)C1=O`, for which the IC50 entry in assay [1] was “Not Active”; in the assay with HCT-116, 8.22 µM; in assay [2] (read-out: IC50), 10.9 µM; in the assay with A549 it was 25 µM; in assay [3] (read-out: IC50), 8.71 µM.
Take `CC(C)C1=C(Nc2ccc([N+](=O)[O-])cc2)c2ccc3c(c2C(=O)C1=O)CCCC3(C)C`: the IC50 result in assay [1] was “Not Active”; with HCT-116, 7.1 µM; in assay [2], “Not Active”; in the assay on A549 it was 5.34 µM; in assay [3], “Not Active”.
Turning to `Cc1ccc(NC2=C(C(C)C)C(=O)C(=O)c3c2ccc2c3CCCC2(C)C)cc1`, the IC50 result in assay [1] is “Not Active”; with HCT-116, 24.9 µM; in assay [2] (read-out: IC50) it was 27.6 µM; in the assay on A549 it was 4.25 µM; in assay [3] (read-out: IC50) it was 7.54 µM.
With `CC(C)C1=C(Sc2ccccc2)c2ccccc2C(=O)C1=O`, the IC50 in assay [1] (read-out: IC50) worked out at 13.7 µM; in the assay with HCT-116, 8.03 µM; in assay [2] (read-out: IC50) it was 5.86 µM; with A549, 7.59 µM; in assay [3] (read-out: IC50), 10.9 µM.
With `CC(C)C1=C(Sc2ccccc2)c2ccc3c(c2C(=O)C1=O)CCCC3(C)C`, the half-maximal inhibitory concentration (IC50) in assay [1] (read-out: IC50) stood at 10.4 µM; with HCT-116, 5.75 µM; in assay [2] (read-out: IC50), 3.97 µM; with A549 it was 26.6 µM; in assay [3] (read-out: IC50), 5.07 µM.
Turning to `CC(=O)Nc1ccc(SC2=C(C(C)C)C(=O)C(=O)c3ccccc32)cc1`, the IC50 in assay [1] (read-out: IC50) stood at 7.63 µM; in the assay on HCT-116, 6.32 µM; in assay [2] (read-out: IC50) it was 21.9 µM; with A549 it was 7.36 µM; in assay [3] (read-out: IC50) it was 13.8 µM.
`CC(C)C1=C(Sc2ccc(Br)cc2)c2ccc3c(c2C(=O)C1=O)CCCC3(C)C`: the IC50 in assay [1] (read-out: IC50) stood at 7.19 µM; in the assay with HCT-116, 4.94 µM; in assay [2] (read-out: IC50) it was 20.3 µM; in the assay on A549, 5.07 µM; in assay [3] (read-out: IC50) it was 3.78 µM.
Consider `CC(C)C1=C(Sc2ccc(F)cc2)c2ccc3c(c2C(=O)C1=O)CCCC3(C)C`, for which the IC50 is 4.55 µM in assay [1] (read-out: IC50); 5.71 µM with HCT-116; 22.1 µM in assay [2] (read-out: IC50); 1.25 µM in the assay on A549; 2.58 µM in assay [3] (read-out: IC50).
For `COc1ccc(NC2=C(C(C)C)C(=O)C(=O)c3ccccc32)cc1`, the 50% inhibitory concentration (IC50) entry was “Not Active” in assay [1]; 4.04 µM with HCT-116; 4.9 µM in assay [2] (read-out: IC50); 87 µM with A549; 4.63 µM in assay [3] (read-out: IC50).
Consider `CC(C)C1=C(c2ccccc2)c2ccccc2C(=O)C1=O`, for which the IC50 result in assay [1] was “Not Active”; in the assay on HCT-116 it was 29.6 µM; in assay [2] (read-out: IC50), 7.83 µM; in the assay with A549, 24.7 µM; in assay [3] (read-out: IC50), 3.23 µM.
In the case of `CC(=O)Nc1ccc(SC2=C(C(C)C)C(=O)C(=O)c3c2ccc2c3CCCC2(C)C)cc1`, the IC50 in assay [1] (read-out: IC50) was found to be 9.05 µM; in the assay with HCT-116, 5.18 µM; in assay [2] (read-out: IC50), 5.96 µM; in the assay on A549 it was 15.4 µM; in assay [3] (read-out: IC50), 4.85 µM.
For the molecule `CC(C)C1=C(c2ccccc2)c2ccc3c(c2C(=O)C1=O)CCCC3(C)C`, the IC50 is 4.11 µM in assay [1] (read-out: IC50); 6.28 µM in the assay on HCT-116; 3.96 µM in assay [2] (read-out: IC50); 6.24 µM in the assay on A549; 3.16 µM in assay [3] (read-out: IC50).
On the same counts, the results for `CC(C)C1=C(Nc2ccccc2)c2ccc3c(c2C(=O)C1=O)CCCC3(C)C` are 27.2 µM, 6.25 µM, 8.81 µM, 19.1 µM and 3.99 µM.
On the same counts, the results for `CC(C)C1=C(Sc2ccc(F)cc2)c2ccccc2C(=O)C1=O` are 7.22 µM, 20.8 µM, 12.8 µM, 20.4 µM and 7.55 µM.
On to `CC(C)C1=Cc2ccccc2C(=O)C1=O`, for which the IC50 entry is “Not Active” in assay [1]; 4 µM with HCT-116; 11.2 µM in assay [2] (read-out: IC50); 4.14 µM in the assay with A549; 24.1 µM in assay [3] (read-out: IC50).
With `CC(C)C1=Cc2ccc3c(c2C(=O)C1=O)CCCC3(C)C` [MILTIRONE], the IC50 entry in assay [1] was “Not Active”; with HCT-116, 12.4 µM; in assay [2] (read-out: IC50), greater than 70.8 µM; in the assay on A549 it was 24.6 µM; in assay [3], “Not Active”.

Values taken from ChEMBL document CHEMBL1146142, “Synthesis of miltirone analogues as inhibitors of Cdc25 phosphatases” (Bioorg Med Chem Lett, 2006).
